Activity calls are given as the source filed them. No cut-off for these calls is given here.

Data set [1] concerns HepG2. As to the kind of experiment: Cytotoxicity against human HepG2 cells assessed as reduction in cell viability measured upto 72 hrs by MTT assay. The following applies: for IC50: HepG2, 72 h. The class given is functional, cell-based. The essentials:
(§1)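 HCC cells plated at 2.5 × 10^4/mL in triplicate and exposed to a range of compound concentrations. Proliferation was read by MTT at 24, 48 and 72 h.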
(Tetrazolium dyes change colour on reduction, which living cells bring about.)

Another data set deals with L02. Kind of data set: Cytotoxicity against human L02 cells assessed as reduction in cell viability measured upto 72 hrs by MTT assay. Particulars: l02, 72 h. The format is cell-based.
For data set [2], the system named is HepG2. Kind of data set: Induction of apoptosis in human HepG2 cells assessed as decrease in full length PARP measured upto 48 hrs by Western blot analysis. Particulars: time hrs <=48, TDE = time-dependent effect. The class given is functional, cell-based. The gist of the method:
(§2)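 Lysates of compound-treated HepG2 cells were immunoblotted for procaspase-3, PARP, survivin and cyclin D1. Full-length PARP is 116 kDa; cleavage yields 85 and 24 kDa fragments.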
(A western blot detects proteins with antibodies after separation by electrophoresis.)

Data set [3] has as its system HepG2. As to the kind of experiment: Induction of apoptosis in human HepG2 cells assessed as decrease in survivin measured upto 48 hrs by Western blot analysis. The class given is functional, cell-based. Particulars: time hrs <=48. The essentials:
as §2

The subject of data set [4] is HepG2. As to the kind of experiment: Induction of apoptosis in human HepG2 cells assessed as increase in pro-caspase 3 activation measured upto 48 hrs by Western blot analysis. The format is functional, cell-based. The following applies: time hrs <=48, TDE = time-dependent effect. The gist of the method: as §2
Data set [5] relates to MDA-MB-231. Kind of data set: Induction of apoptosis in human MBA-MB-231 cells assessed as upregulation of Bcl-xl expression measured upto 48 hrs by Western blot analysis. The format is functional, cell-based. The following applies: time hrs <=48, in the assay text read “downregulation” for “upregulation”. The gist of the method: (§3)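 Bcl-2 and Bcl-xL levels in MDA-MB-231 cells after compound treatment were assessed by western blot, with β-actin as loading control.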

In data set [6] the test system is HepG2. Kind of data set: Induction of apoptosis in human HepG2 cells assessed as increase in PARP cleavage measured upto 48 hrs by Western blot analysis. The format is functional, cell-based. The following applies: time hrs <=48, TDE = time-dependent effect. The essentials: as §2
Data set [7] has as its system HepG2. As to the kind of experiment: Induction of apoptosis in human HepG2 cells assessed as upregulation of Bcl-xl expression measured upto 48 hrs by Western blot analysis. The class given is functional, cell-based. Particulars: time hrs <=48, in the assay text read “downregulation” for “upregulation”, TDE = time-dependent effect. The essentials: (§4)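 HepG2 cells were exposed to compound and harvested at 0, 12, 18, 24 and 48 h. Bcl-2 and Bcl-xL levels were detected by western blot, with β-actin as loading control.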

Data set [8] relates to HepG2. Kind of data set: Induction of apoptosis in human HepG2 cells assessed as upregulation of Bcl-2 expression measured upto 48 hrs by Western blot analysis. The following applies: time hrs <=48, in the assay text read “downregulation” for “upregulation”, TDE = time-dependent effect. The format is functional, cell-based. The gist of the method: as §4
For data set [9], the system named is HepG2. As to the kind of experiment: Induction of apoptosis in human HepG2 cells assessed as decrease in cyclin-D1 measured upto 48 hrs by Western blot analysis. The class given is functional, cell-based. Particulars: time hrs <=48. The gist of the method:
as §2

The subject of data set [10] is HepG2. Kind of data set: Induction of cell cycle arrest in human HepG2 cells assessed as increase in accumulation of SubG1 phase incubated for 48 hrs by propidium iodide staining based flow cytometry analysis. The class given is functional. Particulars: dose 10-40 µM. The gist of the method:
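HepG2 cells were treated at 0, 10, 20 and 40 µM for 48 h, then ethanol-fixed and stained with propidium iodide. Cell cycle distribution, including the subG1 fraction, was analysed by flow cytometry.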

Data set [11] concerns HepG2. Kind of data set: Antiproliferative activity in human HepG2 cells transfected with Bcl2 siRNA assessed as reduction in cell growth at 10 to 50 uM incubated for 24 hrs by MTT assay. The format is functional, cell-based. The following applies: dose 10-50 µM. The gist of the method:
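HepG2 cells were transfected with Bcl-2 siRNA, with control siRNA-transfected cells as the comparator. Cells were then exposed to graded compound doses, and proliferation was measured by MTT.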

In data set [12] the test system is MDA-MB-231. As to the kind of experiment: Induction of apoptosis in human MBA-MB-231 cells assessed as upregulation of Bcl-2 expression measured upto 48 hrs by Western blot analysis. The format is functional, cell-based. Particulars: time hrs <=48, TDE = time-dependent effect, in the assay text read “downregulation” for “upregulation”. The gist of the method: as §3

Another data set concerns Hep 3B2. Kind of data set: Cytotoxicity against human Hep3B cells assessed as reduction in cell viability measured upto 72 hrs by MTT assay. Particulars: dose 10-50 µM, time hrs <=72. The format is functional, cell-based. The gist of the method: as §1
The next data set concerns Huh-7. As to the kind of experiment: Cytotoxicity against human HuH-7 cells assessed as reduction in cell viability measured upto 72 hrs by MTT assay. The class given is functional, cell-based. The following applies: dose 10-50 µM, time hrs <=72. The gist of the method:
as §1

One may read the IC50 as the concentration needed to halve the response being measured. Turning to `COc1ccc(-c2cccc3ccccc23)cc1C12CC3CC(CC(C3)C1)C2`, the IC50 in the data set on HepG2 [1] came out at 46.2 µM. Moreover, in the data set on L02, the Activity result was “Non-Toxic”.

For the compound `COc1ccc(-c2ccccc2F)cc1C12CC3CC(CC(C3)C1)C2`, the IC50 in the data set with HepG2 [1] is over 50 µM. The Activity result in the data set on L02 is on record as “Non-Toxic”.

Take `COc1ccc(C2=Cc3ccccc3C2)cc1C12CC3CC(CC(C3)C1)C2`: the IC50 with HepG2 [1] was 6.9 µM. Moreover, in the data set on L02, the Activity entry is listed as “Toxic”.

For the compound `COc1ccc(-c2cccc(Cl)c2)cc1C12CC3CC(CC(C3)C1)C2`, in the data set on L02, the Activity result is listed as “Non-Toxic”.

Take `COc1ccc(-c2ccccc2Cl)cc1C12CC3CC(CC(C3)C1)C2`: in the data set on HepG2 [1], the IC50 is 21.9 µM. Moreover, the Activity result with L02 is on record as “Toxic”.

With `COc1ccc(-c2ccccc2C#N)cc1C12CC3CC(CC(C3)C1)C2`, the IC50 with HepG2 [1] was over 50 µM. Besides, in the data set on L02, the Activity entry is “Non-Toxic”.

On to `COc1ccc(-c2ccc(Cl)c(C(F)(F)F)c2)cc1C12CC3CC(CC(C3)C1)C2`, for which the IC50 with HepG2 [1] is over 50 µM. Besides, the Activity entry in the data set on L02 is “Non-Toxic”.

With `COc1ccc(-c2cccc(O)c2)cc1C12CC3CC(CC(C3)C1)C2`, the IC50 with HepG2 [1] came out at 26.1 µM. In addition, the Activity entry in the data set with HepG2 [2] is “Tde”; in the data set on L02 it was “Non-Toxic”; with HepG2 [4], “Tde”; in the data set on HepG2 [6], “Tde”; with HepG2 [7], “Tde”; with HepG2 [8], “Tde”. In addition, the Activity result with HepG2 [10] is “Dose-dependent effect”; in the data set with MDA-MB-231 [12], “Tde”. Besides, the outcome in the data set on HepG2 [3], in the data set with MDA-MB-231 [5] and in the data set with HepG2 [9] was Active. Besides, the inhibition result with HepG2 [11] was “inactive”.

Consider `COc1ccc(-c2ccc(C(=O)N3CCCCC3)cc2)cc1C12CC3CC(CC(C3)C1)C2`, for which, in the data set with HepG2 [1], the IC50 is over 50 µM. Also, the Activity result in the data set with L02 is “Non-Toxic”.

Regarding `CC1(C)CCC(c2ccc(Cl)cc2)=C(CN2CCN(c3ccc(C(=O)NS(=O)(=O)c4ccc(N[C@H](CCN5CCOCC5)CSc5ccccc5)c(S(=O)(=O)C(F)(F)F)c4)cc3)CC2)C1`, the Activity result in the data set with HepG2 [1] (time hrs <=72), with Hep 3B2 and in the data set on Huh-7 was “Dose-dependent effect” each time.

On to `COc1ccc(-c2ccccc2)cc1C12CC3CC(CC(C3)C1)C2`, for which, in the data set with HepG2 [1], the IC50 was over 50 µM. In addition, the Activity entry in the data set on L02 is given as “Non-Toxic”.

Regarding `COc1ccc(-c2ccccc2C)cc1C12CC3CC(CC(C3)C1)C2`, the IC50 with HepG2 [1] was determined as 49.1 µM. Besides, the Activity entry with L02 is listed as “Non-Toxic”.

Take `COc1ccc(-c2c(F)cc(F)c(OC)c2F)cc1C12CC3CC(CC(C3)C1)C2`: the IC50 in the data set with HepG2 [1] was over 50 µM. In addition, the Activity result with L02 is “Non-Toxic”.

With `COc1ccc(-c2ccc(C(F)(F)F)cc2)cc1C12CC3CC(CC(C3)C1)C2`, the IC50 in the data set with HepG2 [1] is over 50 µM. Also, in the data set with L02, the Activity entry was “Non-Toxic”.

Regarding `COc1cccc(-c2ccc(OC)c(C34CC5CC(CC(C5)C3)C4)c2)c1`, the IC50 in the data set with HepG2 [1] was over 50 µM. Also, the Activity entry in the data set on L02 is “Non-Toxic”.
